Source: PMC11840607 (ACS Omega, 2025)

Tests used:
[1] = test system: H1975 cells; test: MTT antiproliferative assay, H1975; format: cell-based, human; conditions: ratio of IC50 BEAS-2B to H1975
Summary of the method: (§1)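 Cell culture: A549, PC9 and normal lung epithelial BEAS-2B in DMEM with 10% FBS and penicillin/streptomycin/amphotericin B; H1975 in RPMI-1640 with 10% FBS; all at 37 °C, 5% CO2. Log-phase cells seeded at 3 × 10^3/well overnight, then exposed to graded compound concentrations or DMSO for 72 h. MTT added for 4 h in the dark, crystals dissolved in DMSO, absorbance read at 490 nm; three parallel experiments.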

[2] = test system: A549 cells; test: MTT antiproliferative assay, A549; format: cell-based, human; conditions: ratio of IC50 BEAS-2B to A549
Summary of the method: as §1

[3] = test system: p-PI3K, p-AKT; test: Western blot of PI3K and AKT; format: cell-based, human; conditions: 48 h
Summary of the method: (§2)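 Cells treated with the indicated concentrations of test compound for 48 h. Lysates were heat-denatured at 104 °C for 12 min, protein measured by BCA, and equal amounts run on SDS-PAGE and transferred to PVDF. Membranes were blocked 1 h with 5% BSA or milk, incubated with primary antibody overnight at 4 °C, then secondary 2 h at room temperature. Detection by ECL; bands quantified by densitometry.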

[4] = test system: p27, p21, CDK2, p-Rb; test: Western blot of G1 phase associated proteins; format: cell-based, human; conditions: A549, 0.5 to 2.0 μM, 48 h
Summary of the method: (§3)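 A549 cells were exposed to the indicated test compound concentrations for 48 h, then lysed and heat-denatured at 104 °C for 12 min. Protein was quantified by BCA, and equal amounts were resolved by SDS-PAGE onto PVDF. Membranes were blocked 1 h (5% BSA or skim milk), given primary antibody overnight at 4 °C, washed in TBST, given secondary antibody 2 h at room temperature, and imaged by ECL.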

[5] = test system: mitochondrial membrane potential; test: Mitochondrial membrane potential, JC-1, flow cytometry; format: cell-based; conditions: control 19.25%
Summary of the method: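 Cells in six-well plates were stained with JC-1 working solution, prepared per kit, for 20 min at 37 °C. After a PBS wash, mitochondrial membrane potential was measured by flow cytometry and also viewed by fluorescence microscopy.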

[6] = test system: A549 cells; test: Annexin V-FITC/PI apoptosis assay, flow cytometry; format: cell-based, human; conditions: 48 h, control 2.64%
Summary of the method: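 A549 cells seeded at 1 × 10^5 per well in 6-well plates and left overnight. They were then treated with test compound for 48 h, collected by PBS rinsing and stained with Annexin V-FITC and PI for 15 min at room temperature in the dark. Apoptotic fractions were read by flow cytometry; mean ± SD, n = 3.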

[7] = test system: cleaved-caspase 9, Bax, Bcl-2; test: Western blot of apoptosis-related proteins; format: cell-based, human; conditions: A549, 48 h
Summary of the method: as §2

[8] = test system: ALK, p-ALK; test: Western blot of ALK and p-ALK; format: cell-based, human; conditions: A549, 48 h
Summary of the method: as §3

[9] = test system: A549 spheroids; test: 3D spheroid cell inhibition assay; format: cell-based, human; conditions: treated every 3 days
Summary of the method: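 A549 cells seeded at 20 000 cells/well in ultralow-attachment U-bottom wells to form tumor spheroids. Once formed, spheroids were exposed to the indicated concentrations of test compound, renewed every 3 days. Spheroids were photographed under a microscope to document growth and morphology.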

[10] = test system: A549 cells; test: Cell cycle analysis, PI staining, flow cytometry; format: cell-based, human; conditions: A549, 48 h
Summary of the method: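 A549 cells were exposed to a range of test compound concentrations for 48 h. They were then washed in cold PBS, fixed in precooled 70% ethanol and held overnight at −20 °C. After a PBS wash, cells were stained for 30 min at room temperature in the dark with PI (50 μg/mL) plus RNase A (100 μg/mL). DNA content was read by flow cytometry.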

[11] = test system: ALK; test: Proteome Profiler Human Phospho-RTK Array; format: cell-based; conditions: A549, 2.0 μM, 24 h
Summary of the method: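 A549 cells were treated with test compound (2.0 μM) or left untreated for 24 h, then lysed in buffer with protease and phosphatase inhibitors. Protein was measured by Bradford. Arrays covering 49 phospho-RTKs were blocked for 1 h, then incubated with 450 μg lysate overnight at 4 °C. After three washes, arrays were probed for 2 h with anti-phospho-tyrosine-HRP and developed by chemiluminescence.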

CC(=O)O[C@H]1C(=O)[C@@]2(C)[C@H]([C@H](OC(=O)c3ccccc3)[C@]3(O)C[C@H](OC(=O)[C@H](O)[C@@H](NC(=O)c4ccccc4)c4ccccc4)C(C)=C1C3(C)C)[C@]1(OC(C)=O)CO[C@@H]1C[C@@H]2O [paclitaxel, reference compound]
selectivity (fold) H1975 vs BEAS-2B [1]: 3.28 fold | selectivity (fold) A549 vs BEAS-2B [2]: 0.42 fold

CN(C)CCn1cnc2ccc(-c3ccc4sc(NC(=O)Nc5ccc(F)cc5)nc4c3)cc2c1=O [Compound 38]
selectivity (fold) H1975 vs BEAS-2B [1]: 0.92 fold | selectivity (fold) A549 vs BEAS-2B [2]: 1.30 fold

CCCn1cnc2ccc(-c3ccc4sc(NC(=O)Nc5ccc(F)cc5)nc4c3)cc2c1=O [Compound 45]
p-AKT protein expression [3]: inhibited the protein expression | p-PI3K protein expression [3]: inhibited the protein expression | CDK2 expression level [4]: reduced in a concentration-dependent manner | p21 expression level [4]: markedly upregulated in a dose-dependent manner | p27 expression level [4]: markedly upregulated in a dose-dependent manner | p-Rb expression level [4]: reduced in a concentration-dependent manner | selectivity (fold) H1975 vs BEAS-2B [1]: 5.80 fold | JC-1 M2 fraction (change of Δψm) ([5]; 0.25 μM): 47.72% | JC-1 M2 fraction (change of Δψm) ([5]; 0.5 μM): 51.16% | JC-1 M2 fraction (change of Δψm) ([5]; 1.0 μM): 60.52% | annexin V positive cells (Q2-4) ([6]; A549, 2.0 μM): 7.13% | annexin V positive cells (Q2-4) ([6]; A549, 4.0 μM): 20.36% | Bax level [7]: increased in a concentration-dependent manner | Bcl-2 level [7]: decreased | cleaved-caspase 9 level [7]: increased in a concentration-dependent manner | phosphorylation level of ALK (Western blot) [8]: reduces the phosphorylation levels of ALK | total protein level of ALK (Western blot) [8]: decreases the total protein levels of ALK | growth of A549 tumor spheres [9]: can inhibit the growth of tumor spheres | cell cycle distribution [10]: induced cell cycle arrest at the G1 phase in a concentration-dependent manner | phosphorylation level of ALK (Phospho-RTK array) [11]: reduced the phosphorylation levels of ALK | selectivity (fold) A549 vs BEAS-2B [2]: 7.10 fold
